Data taken from ChEMBL document CHEMBL4513216, “Probing the Open Global Health Chemical Diversity Library for Multistage-Active Starting Points for Next-Generation Antimalarials” (ACS Infect Dis, 2020).

Experiment: Toxicity liver stage against HepG2, at 10uM
Format: cell-based
Set-up: test concentration 10 uM, cell line HepG2-A16-CD81EGFP
Details: human, HepG2-A16-CD81EGFP cells; read-out: INHIBITION
Method in brief: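 Uninfected HepG2-A16-CD81EGFP cells, 3 × 10^3 per well, 1536-well, plated on prespotted compound at 10 μM final, parasite-free screening media added to match infected plates; puromycin 10 μM positive, DMSO 0.5% negative; run in parallel with 48 h PbLuc assay at 37 °C, 5% CO2; viability by CellTiter-Glo luminescence, normalized to controls.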

Structure (SMILES) | cytotoxicity at 10 µM [%]
CCn1cnnc1CNC(=O)NCC(C(C)C)N1CCC(C)CC1 (configuration not stated) | -4.65
CCc1nc(NS(=O)(=O)c2ccc(F)cc2C)no1 | -10.9
CCn1cc2c(n1)C(COC)CN(C(=O)CCOc1ccccc1)C2 (configuration not stated) | 0.234
COc1cccc(CNCc2nnc3n2CC(C(F)(F)F)CC3)c1 (configuration not stated) | 14
COc1ccc(OC)c(CN2CCN(Cc3cscn3)CC2)c1 | -7.15
CCn1c(C)nnc1CN(C)C1CCN(Cc2c(C)noc2C)C1 (configuration not stated) | 0.317
Cn1ccnc1C(=O)N[C@@H]1CN(CC2CCOCC2)[C@@H]2CCCO[C@@H]21 | -97.8
CN(Cc1ccsc1)C(=O)c1ccc(F)c(NS(C)(=O)=O)c1 | -5.7
O=S(=O)(C1CC1)N1C[C@H]2CCC[C@@]2(COCc2ccccn2)C1 | 10.6
CCCNC(=O)CCC(=O)n1nc(C)c2ccccc21 | 1.23
CCN1CCC(NN2CCN(C)CC2)CC1 | 0.935
CS(=O)(=O)NCCN1CCCC1c1noc(C2CC2)n1 (configuration not stated) | -23.7
COc1ccc(N2CCN(C(=O)C3[C@H]4CNC[C@@H]34)CC2(C)C)cc1 (some centres not stated) | 12.1
COCC1CCN(c2cc(C3CN(C)CCO3)nc(C)n2)CC1 (configuration not stated) | 4.71
O=C(c1cncc(NCC2COc3ccccc3C2)n1)N1CCCC1 (configuration not stated) | -6.53
COCC(=O)NCc1cc(=O)n2c(n1)CN(Cc1ccoc1)CCC2 | -124
Cc1ccc(-c2noc(C3CCN3C(=O)c3c(C)noc3C)n2)s1 (configuration not stated) | 6.09
O=C1N(CCc2ccccc2)CCCC1(O)CNCc1ccc(F)cc1 (configuration not stated) | -1.24
Cc1ccn(-c2ccccc2NCc2cccnc2C)n1 | 1.34
CCn1c(C(=O)N2CCN(CC(C)O)CC2)cc2ccccc21 (configuration not stated) | -8.96
COc1ccc2c(c1)CCN(Cc1cscn1)CC2 | 0.0869
Cc1ncncc1C(=O)Nc1cnn(CC(=O)NC2CCCC2)c1 | 4.88
Cc1ccccc1CN1C[C@@H]2OCC(=O)N(CC(N)=O)[C@@H]2C1 | -4.87

Structure (SMILES) | cytotoxicity at 10 µM [%]
CC(C)NC(=O)N1CCOC2(CCNCC2)C1 | -2.69
Cn1ccnc1C1CCCN(C(=O)c2cc(F)cc(F)c2)C1 (configuration not stated) | 18.4
O=C1CN(CCCNC(=O)Nc2ccccn2)CCN1 | -10.1
CCc1ccc(CN2CC[C@@H]3NC(=O)CC[C@@H]32)o1 | 3.06
Cc1cc(F)cc2c(N3CCS(=O)(=O)CC3)c(C#N)cnc12 | -16.7
CC(C)S(=O)(=O)c1ccccc1C(=O)NCC1Cc2ccccc2O1 (configuration not stated) | 5.87
CCOc1cc(Cl)ccc1CNC(=O)N1CCCC(CO)C1 (configuration not stated) | 9.54
Cc1cccnc1CN1CCC2(CC(Nc3ccncn3)C2)C1 (configuration not stated) | -6.36
c1cnn(CCNCc2cnc(N3CCOCC3)nc2)c1 | -1.73
COCCN1CCC(NCc2ccc(Cl)cc2)C1 (configuration not stated) | -5.56
CSCc1noc(CNC(=O)C2CCN(C(=O)C3CCCC3)CC2)n1 | 9.98
CN(C)CCO[C@H]1CN(C(=O)c2cscn2)[C@@H]2COC[C@H]12 | 1.43
COc1cccc(F)c1C(C)NC(=O)NCc1cc(C(C)C)no1 (configuration not stated) | 4.25
COc1ccc(C(=O)NCCCn2ccnc2)c(OC)n1 | 4.99
COc1ccc(S(=O)(=O)N2CCOC(C)(C(N)=O)C2)cc1 (configuration not stated) | 5.49
Cn1cc(N2CC3(CCN(Cc4nccs4)CC3)OCC2=O)cn1 | 5.86
CCC1=N[C@@]2(CC[C@@H]3CN(Cc4ccccc4C)C[C@@H]32)C(=O)N1C | -107
Cc1cc(C(F)(F)F)c2c(C3CCN(S(=O)(=O)N(C)C)CC3)noc2n1 | 3.63
CCN(CCc1nc2cc(C)ccc2[nH]1)C(=O)[C@@H](N)Cc1c[nH]cn1 | -3.78
CCOCCC(=O)N(Cc1ccncc1)C(C)CC (configuration not stated) | 9.99
COc1cccc(CN2CCc3nc4ccsc4c(=O)n3CC2)c1 | -26.5
COCCCN(Cc1ccncc1)c1cc(C)ncn1 | 3.35
Cc1nnc(C[C@@H]2COC[C@H]3CN(C(=O)c4ccco4)C[C@@H]23)o1 | -8.75

Structure (SMILES) | cytotoxicity at 10 µM [%]
O=C(c1ccc(Cl)cc1)N1CCC(N2CCOC2=O)CC1 | 7.72
O=C(COc1ccc(Br)cc1F)Nc1cn[nH]c1 | -24.1
COC(=O)c1ccoc1CN(C)CC(=O)NC1CCS(=O)(=O)C1 (configuration not stated) | -14.2
CSc1ccccc1C(=O)Nc1ccc(OC2CCN(C)CC2)cc1 | 3.39
Cc1cc(O)nc(C2CCCN(CCO)C2)n1 (configuration not stated) | -14.6
CCN1C(=O)C2(CCOCC2)c2cc(NC(=O)c3cc(C)n[nH]3)ccc21 | -2.49
CC(O)CCN(C)C(=O)Nc1cccc(F)c1 (configuration not stated) | -6.16
Cc1ccc(CN2CCN(Cc3ccc(N(C)C)nc3)CC2=O)cc1C | -2.43
CC(c1ccc(Cl)cc1)N1CCN(CCCS(C)(=O)=O)CC1 (configuration not stated) | -8.73
CCc1nn(C)c(Cl)c1CN1CCCC2(CC1)CN(C)C(=O)O2 (configuration not stated) | 5.63
O=C(COC1CCCC1)NCc1ccc(O)c(F)c1 | -2.43
Cc1nn(C)cc1-c1cc(C(F)F)nc2sc(C(N)=O)c(N)c12 | 2.6
CC(C)c1ccccc1OCCNC(=O)N1CCC2(CC1)OCCO2 | 8.75
Cn1c(N)nnc1SC1CCCN(c2ccccc2)C1=O (configuration not stated) | 0.296
O=C(c1ccnnc1)N1CC[C@@H](O)[C@@H]1Cc1ccccc1 | 5.03
CC(C)c1ccc(NC(=O)c2ncc(C(N)=O)cc2Cl)cc1 | -1.85
Cc1ccc(CNc2ccc(N3CCC(CO)CC3)cn2)o1 | 19.1
CC(C)(C)n1ncc2c1CCCC2NCc1cccc2c1OCO2 (configuration not stated) | 3.37
CC1CCN(C(CNC(=O)CCn2cccn2)c2cccs2)CC1 (configuration not stated) | 13.5
CCCc1nc(CNC(C)Cn2cccn2)cs1 (configuration not stated) | -12.5
COCCCn1ccnc1-c1cnc(OC)nc1 | -13.6
O=C(c1ccsc1)N1CCc2c(CNc3ncccn3)n[nH]c2C1 | -16.7
CCc1ccc(C(=O)NCc2ccnc(C)n2)cc1 | -4.91

Structure (SMILES) | cytotoxicity at 10 µM [%]
CN(CC(=O)N1CCOCC(CO)C1)Cc1ccccn1 (configuration not stated) | 0.382
COc1cn(CC(N)=O)c(CSc2nccc(C)n2)cc1=O | -12.1
COc1ccc(F)cc1C(=O)N(C)Cc1cc(C)on1 | 0.35
CC(C)N1CCC(c2cc(C(F)(F)F)n3ccnc3n2)CC1 | -16.2
O=C(NCc1nnc2ccccn12)N1CCOC(c2ccsc2)C1 (configuration not stated) | 0.305
O=C1N(CCC2CCCCC2)CCCC1(O)CNCCc1ccccc1 (configuration not stated) | -8.92
Cc1cc(C)n(CC2CCCN2C(=O)c2cccc(C#N)c2)n1 (configuration not stated) | -9.19
O=C(C1CCC1)N1CC[C@]2(O)CCN(Cc3ncccn3)C[C@@H]2C1 | 3.97
CCN(C(=O)C(C)C)C(c1cccnc1)c1ccc2c(c1)CCO2 (configuration not stated) | 2.14
CC(C)N(Cc1ccccn1)C(=O)CCOc1cccc(F)c1 | 4.58
CN(Cc1ccc(-n2cccn2)cc1)C[C@@H]1CCCN2CCCC[C@H]12 | 0.537
Cc1cc(CNC(C)Cn2cncn2)ccc1Br (configuration not stated) | 2.33
CCN1CC(C(=O)N2CC(Oc3ccccc3Cl)C2)CCC1=O (configuration not stated) | -8.62
N#CCCCOc1cccnc1NC(=O)Cc1ccccc1F | -2.27
Cc1cccc(NS(=O)(=O)c2ccc(C#N)nc2)c1C#N | 0.0489
COCc1ncc(-c2nccn2CCS(C)(=O)=O)cn1 | -17.2
O=C(CC1CC1)N1C[C@@H]2CCN(c3cccnc3)C[C@@H]2C1 | 4.62
CSCCC(=O)N1CCN(CC(C)(C)O)CC1 | -5.85
COc1cc(COCC2CCN(Cc3ccccn3)CC2)cc(OC)c1 | -3.36
Cc1noc(C(C)N2CCN(c3ccc(C#N)cn3)CC2)n1 (configuration not stated) | -0.871
Cc1noc(C)c1CN(C)C(=O)CN1CC(c2ccccc2)CC1=O (configuration not stated) | -2.4
Cc1ccc(CC(=O)N2CCOCC2c2c(C)n[nH]c2C)cc1 (configuration not stated) | 5.12
O=C(C1CC1)N1CCN(C(=O)C2CC(=O)N(c3ccccc3Br)C2)CC1 (configuration not stated) | 12.8

Structure (SMILES) | cytotoxicity at 10 µM [%]
COCC(=O)NC[C@H]1C[C@@H]2CCN1C[C@@H]2CN(C)c1ccccc1 | -2.17
Cc1cnn(CC2CN(Cc3nc(N)c4ccccc4n3)CCO2)c1 (configuration not stated) | 5.9
CN1CCC2(CCN(C(=O)c3cccnc3)C2)C1 (configuration not stated) | -101
Cc1cc(NC(=O)CN2CCCC(Cn3cncn3)C2)no1 (configuration not stated) | -0.749
Cn1nccc1CN1CCOC(c2cccc(Nc3ccccn3)n2)C1 (configuration not stated) | 23.9
CC(C)NC(=O)N1CCC2(CC1)NC(=O)[C@H]1CN(C(=O)N(C)C)C[C@H]12 | -1.66
CN(C(=O)CN1CCC(c2cc3ccccc3[nH]2)CC1)C(C)(C)C#N | 6.24
COc1cc(CNCc2c(C)nn(CC(C)C)c2N(C)C)ccn1 | -9.3
CO[C@H]1CN(C(C)C)C[C@@H]1NC(=O)Nc1cccc(SC)c1 | 2.85
Cc1nsc(C(=O)NCCc2cccs2)n1 | -2.67
CC(=O)N1CCN(C(=O)CNc2ccc3ncsc3c2)CC1 | -2.01
COC(=O)c1ccc2ccn(CC3CCCCO3)c(=O)c2c1 (configuration not stated) | -0.551
CCN1CCC2(CC1)C(=O)Nc1ccc(C(=O)NC)cc12 | -0.697
c1ccc(-c2ncc3c(n2)C2(CCN(CC4CC4)C2)COC3)cc1 (configuration not stated) | 0.975
Cc1cnn(CC2CN(Cc3ccc(C(N)=O)cc3)CCO2)c1 (configuration not stated) | -2.28
O=C(CCn1ccc2ccc(Cl)cc21)NCc1ccc(C(=O)O)cc1 | -0.411
Cc1nc(C)n(CCCn2ccnc2-c2cc3n(n2)CCCNC3)n1 | 3.71
CCC(Nc1cccc(OC)c1)C(=O)N(CCOC)Cc1cnn(C)c1 (configuration not stated) | -1.28
COC[C@@]12CCO[C@@H]1CCN(C(=O)Cc1ccccc1C)C2 | 2.05
CC1CCN(C(=O)NCC(=O)N(C)CC(F)(F)F)C1 (configuration not stated) | 1.82
